Reference: ChEMBL document CHEMBL3098105, “7,7'-Diazaindirubin--a small molecule inhibitor of casein kinase 2 in vitro and in cells” (Bioorg Med Chem, 2014)

Experiments:
[1] = target: Glycogen synthase kinase-3 beta (Homo sapiens) (UniProt P49841); assay: Inhibition of GSK3-beta (unknown origin) assessed as residual activity at 1 uM relative to control
[2] = target: Fibroblast growth factor receptor 1 (Homo sapiens) (UniProt P11362); assay: Inhibition of FGF-R1 (unknown origin) assessed as residual activity at 1 uM relative to control
Fibroblast growth factor receptor 1 (Homo sapiens), sequence (P11362 22-822 limits assumed): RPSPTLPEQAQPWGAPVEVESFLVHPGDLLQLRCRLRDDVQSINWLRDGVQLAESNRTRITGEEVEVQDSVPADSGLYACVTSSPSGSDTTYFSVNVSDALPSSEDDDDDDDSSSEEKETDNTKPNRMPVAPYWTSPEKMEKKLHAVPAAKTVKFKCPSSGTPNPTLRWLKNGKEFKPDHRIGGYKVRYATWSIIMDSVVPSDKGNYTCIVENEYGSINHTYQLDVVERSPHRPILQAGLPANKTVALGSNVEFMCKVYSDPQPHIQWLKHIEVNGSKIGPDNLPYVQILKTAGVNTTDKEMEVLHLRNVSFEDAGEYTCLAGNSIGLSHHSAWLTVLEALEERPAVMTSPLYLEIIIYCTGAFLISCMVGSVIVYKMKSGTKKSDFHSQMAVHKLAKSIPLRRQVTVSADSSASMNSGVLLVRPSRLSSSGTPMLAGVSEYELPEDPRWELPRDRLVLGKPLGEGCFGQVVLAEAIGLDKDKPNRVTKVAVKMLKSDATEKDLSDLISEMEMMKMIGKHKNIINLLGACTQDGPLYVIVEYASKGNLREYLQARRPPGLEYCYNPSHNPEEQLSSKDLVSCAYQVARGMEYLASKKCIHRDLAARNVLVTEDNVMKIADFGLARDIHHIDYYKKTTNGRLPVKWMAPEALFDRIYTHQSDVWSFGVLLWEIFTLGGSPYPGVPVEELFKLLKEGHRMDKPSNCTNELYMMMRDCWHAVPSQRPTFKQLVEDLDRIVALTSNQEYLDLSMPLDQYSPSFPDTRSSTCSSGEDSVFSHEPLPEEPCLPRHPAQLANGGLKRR

[3] = target: T1, Serine/threonine-protein kinase Chk1 (Homo sapiens) (UniProt O14757); assay: Inhibition of CHK1 (unknown origin) assessed as residual activity at 1 uM relative to control
T1 sequence (whole entry): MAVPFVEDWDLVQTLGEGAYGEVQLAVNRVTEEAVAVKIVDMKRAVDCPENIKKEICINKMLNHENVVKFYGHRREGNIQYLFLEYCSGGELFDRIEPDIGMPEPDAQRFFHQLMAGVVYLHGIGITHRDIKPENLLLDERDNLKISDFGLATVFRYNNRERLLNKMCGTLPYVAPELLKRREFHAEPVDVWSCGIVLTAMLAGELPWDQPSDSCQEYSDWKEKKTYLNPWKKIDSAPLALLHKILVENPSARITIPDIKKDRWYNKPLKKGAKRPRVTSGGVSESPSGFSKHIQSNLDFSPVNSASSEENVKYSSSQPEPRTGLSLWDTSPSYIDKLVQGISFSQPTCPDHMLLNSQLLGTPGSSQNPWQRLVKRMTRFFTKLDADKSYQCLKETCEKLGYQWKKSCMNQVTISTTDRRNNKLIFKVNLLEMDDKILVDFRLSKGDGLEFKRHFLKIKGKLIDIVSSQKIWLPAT

[4] = target: Tyrosine-protein kinase ABL1 (Homo sapiens) (UniProt P00519); assay: Inhibition of ABL1 (unknown origin) assessed as residual activity at 1 uM relative to control
Tyrosine-protein kinase ABL1 (Homo sapiens), sequence (P00519 whole entry): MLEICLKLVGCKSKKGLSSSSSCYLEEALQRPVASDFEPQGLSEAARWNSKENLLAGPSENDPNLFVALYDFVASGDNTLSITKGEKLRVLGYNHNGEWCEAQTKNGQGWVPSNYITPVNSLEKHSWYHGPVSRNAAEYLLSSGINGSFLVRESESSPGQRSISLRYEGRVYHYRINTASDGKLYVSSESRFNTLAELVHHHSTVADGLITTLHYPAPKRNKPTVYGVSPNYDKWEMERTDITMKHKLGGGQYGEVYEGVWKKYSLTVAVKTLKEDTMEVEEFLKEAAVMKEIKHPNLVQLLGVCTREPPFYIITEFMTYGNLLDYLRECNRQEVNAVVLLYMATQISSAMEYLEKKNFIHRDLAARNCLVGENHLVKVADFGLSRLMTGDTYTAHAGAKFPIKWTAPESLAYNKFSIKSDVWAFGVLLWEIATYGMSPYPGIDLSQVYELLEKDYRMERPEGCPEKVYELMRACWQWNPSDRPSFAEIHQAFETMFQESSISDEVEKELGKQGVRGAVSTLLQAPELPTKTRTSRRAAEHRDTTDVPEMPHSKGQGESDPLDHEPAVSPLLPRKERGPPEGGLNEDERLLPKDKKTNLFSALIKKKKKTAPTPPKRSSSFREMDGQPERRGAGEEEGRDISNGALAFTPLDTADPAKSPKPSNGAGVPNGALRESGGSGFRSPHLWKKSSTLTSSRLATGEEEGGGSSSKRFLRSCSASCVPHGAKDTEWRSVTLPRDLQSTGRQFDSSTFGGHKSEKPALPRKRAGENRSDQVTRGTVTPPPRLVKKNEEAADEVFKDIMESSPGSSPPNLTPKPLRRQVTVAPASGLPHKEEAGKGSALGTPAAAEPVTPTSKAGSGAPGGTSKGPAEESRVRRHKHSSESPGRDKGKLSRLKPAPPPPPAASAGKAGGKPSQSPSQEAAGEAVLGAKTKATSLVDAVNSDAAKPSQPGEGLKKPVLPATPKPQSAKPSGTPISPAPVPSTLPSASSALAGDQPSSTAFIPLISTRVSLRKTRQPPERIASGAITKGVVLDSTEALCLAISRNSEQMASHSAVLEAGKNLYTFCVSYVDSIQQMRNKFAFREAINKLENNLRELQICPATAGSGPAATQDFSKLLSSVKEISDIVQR

[5] = Antiproliferative activity against human Hs 578T cells after 3 days by sulforhodamine B assay; format: functional; conditions: 72 h
In short: (§1)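 Tested in the NCI 60 cell line panel. GI50 is the concentration giving 50% inhibition of cell growth, and values are the mean of two series of tests.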

[6] = tested on: DU-145; assay: Antiproliferative activity against human DU145 cells after 3 days by sulforhodamine B assay; format: functional; conditions: DU-145, 72 h; in short: as §1
[7] = tested on: CAKI-1; assay: Antiproliferative activity against human CAKI-1 cells after 3 days by sulforhodamine B assay; format: functional; conditions: CAKI-1, 72 h; in short: as §1
[8] = tested on: LOX IMVI; assay: Antiproliferative activity against human LOXIMVI cells after 3 days by sulforhodamine B assay; format: functional; conditions: 72 h; in short: as §1
[9] = tested on: SNB-75; assay: Antiproliferative activity against human SNB75 cells after 3 days by sulforhodamine B assay; format: functional; conditions: SNB-75, 72 h
[10] = tested on: NCI-H322M; assay: Antiproliferative activity against human NCI-H322M cells after 3 days by sulforhodamine B assay; format: functional; conditions: 72 h; in short: as §1
[11] = tested on: MCF7; assay: Cell cycle arrest in human MCF7 cells assessed as accumulation at sub-G1 phase at 0.25 uM after 24 hrs using propidium iodide staining by FACS analysis (reference value: 0.17%); format: functional
[12] = target: Tyrosine-protein kinase Yes (Homo sapiens) (UniProt P07947); assay: Inhibition of human Yes assessed as residual activity at 1 uM relative to control
[13] = target: Tyrosine-protein kinase TXK (Homo sapiens) (UniProt P42681); assay: Inhibition of human Txk assessed as residual activity at 1 uM relative to control
Tyrosine-protein kinase TXK (Homo sapiens), sequence (P42681 whole entry): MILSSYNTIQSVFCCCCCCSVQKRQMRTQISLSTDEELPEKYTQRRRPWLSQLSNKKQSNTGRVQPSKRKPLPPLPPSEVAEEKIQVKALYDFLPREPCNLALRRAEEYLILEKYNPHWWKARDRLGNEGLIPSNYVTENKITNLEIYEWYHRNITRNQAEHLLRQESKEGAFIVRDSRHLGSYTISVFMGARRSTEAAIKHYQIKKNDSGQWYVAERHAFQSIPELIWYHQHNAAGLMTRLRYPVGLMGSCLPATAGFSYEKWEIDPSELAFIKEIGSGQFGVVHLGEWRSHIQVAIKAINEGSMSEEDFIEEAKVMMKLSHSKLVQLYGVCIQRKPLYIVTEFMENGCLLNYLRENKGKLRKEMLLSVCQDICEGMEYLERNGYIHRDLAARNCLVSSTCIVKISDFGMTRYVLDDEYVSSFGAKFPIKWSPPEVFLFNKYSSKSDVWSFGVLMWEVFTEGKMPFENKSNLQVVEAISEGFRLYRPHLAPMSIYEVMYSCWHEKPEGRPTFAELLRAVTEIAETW

[14] = target: Serine/threonine-protein kinase TBK1 (Homo sapiens) (UniProt Q9UHD2); assay: Inhibition of human TBK1 assessed as residual activity at 1 uM relative to control
[15] = target: Mitogen-activated protein kinase 12 (Homo sapiens) (UniProt P53778); assay: Inhibition of human SAPK3 assessed as residual activity at 1 uM relative to control
[16] = target: Mitogen-activated protein kinase 14 (Homo sapiens) (UniProt Q16539); assay: Inhibition of human SAPK2alpha assessed as residual activity at 1 uM relative to control
[17] = Antiproliferative activity against human EKVX cells after 3 days by sulforhodamine B assay; format: functional; conditions: 72 h; in short: as §1
[18] = tested on: MCF7; assay: Cell cycle arrest in human MCF7 cells assessed as accumulation at G2/M phase at 0.25 uM after 24 hrs using propidium iodide staining by FACS analysis (reference value: 22.13%); format: functional
[19] = target: Protein kinase C alpha type (Homo sapiens) (UniProt P17252); assay: Inhibition of human PKCalpha assessed as residual activity at 1 uM relative to control
[20] = target: Serine/threonine-protein kinase pim-1 (Homo sapiens) (UniProt P11309); assay: Inhibition of human Pim-1 assessed as residual activity at 1 uM relative to control
Serine/threonine-protein kinase pim-1 (Homo sapiens), sequence (P11309 whole entry, looked up): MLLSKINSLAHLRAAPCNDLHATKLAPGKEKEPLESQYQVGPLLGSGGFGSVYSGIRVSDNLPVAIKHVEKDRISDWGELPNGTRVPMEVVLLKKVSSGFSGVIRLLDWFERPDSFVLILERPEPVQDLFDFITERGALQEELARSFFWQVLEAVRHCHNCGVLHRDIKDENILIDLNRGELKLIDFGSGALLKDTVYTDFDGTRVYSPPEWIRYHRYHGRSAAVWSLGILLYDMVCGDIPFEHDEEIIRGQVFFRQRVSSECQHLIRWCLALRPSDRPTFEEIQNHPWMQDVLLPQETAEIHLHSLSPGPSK

[21] = target: Ribosomal protein S6 kinase alpha-4 (Homo sapiens) (UniProt O75676); assay: Inhibition of human MSK2 assessed as residual activity at 1 uM relative to control
[22] = target: Mitogen-activated protein kinase kinase kinase 9 (Homo sapiens) (UniProt P80192); assay: Inhibition of human MLK1 assessed as residual activity at 1 uM relative to control
[23] = target: Myosin light chain kinase, smooth muscle (Homo sapiens) (UniProt Q15746); assay: Inhibition of human MLCK assessed as residual activity at 1 uM relative to control
[24] = target: Maternal embryonic leucine zipper kinase (Homo sapiens) (UniProt Q14680); assay: Inhibition of human MELK assessed as residual activity at 1 uM relative to control
[25] = target: Mitogen-activated protein kinase 1 (Homo sapiens) (UniProt P28482); assay: Inhibition of human MAPK1 assessed as residual activity at 1 uM relative to control
[26] = target: Tyrosine-protein kinase JAK3 (Homo sapiens) (UniProt P52333); assay: Inhibition of human JAK3 assessed as residual activity at 1 uM relative to control
Tyrosine-protein kinase JAK3 (Homo sapiens), sequence (P52333 whole entry): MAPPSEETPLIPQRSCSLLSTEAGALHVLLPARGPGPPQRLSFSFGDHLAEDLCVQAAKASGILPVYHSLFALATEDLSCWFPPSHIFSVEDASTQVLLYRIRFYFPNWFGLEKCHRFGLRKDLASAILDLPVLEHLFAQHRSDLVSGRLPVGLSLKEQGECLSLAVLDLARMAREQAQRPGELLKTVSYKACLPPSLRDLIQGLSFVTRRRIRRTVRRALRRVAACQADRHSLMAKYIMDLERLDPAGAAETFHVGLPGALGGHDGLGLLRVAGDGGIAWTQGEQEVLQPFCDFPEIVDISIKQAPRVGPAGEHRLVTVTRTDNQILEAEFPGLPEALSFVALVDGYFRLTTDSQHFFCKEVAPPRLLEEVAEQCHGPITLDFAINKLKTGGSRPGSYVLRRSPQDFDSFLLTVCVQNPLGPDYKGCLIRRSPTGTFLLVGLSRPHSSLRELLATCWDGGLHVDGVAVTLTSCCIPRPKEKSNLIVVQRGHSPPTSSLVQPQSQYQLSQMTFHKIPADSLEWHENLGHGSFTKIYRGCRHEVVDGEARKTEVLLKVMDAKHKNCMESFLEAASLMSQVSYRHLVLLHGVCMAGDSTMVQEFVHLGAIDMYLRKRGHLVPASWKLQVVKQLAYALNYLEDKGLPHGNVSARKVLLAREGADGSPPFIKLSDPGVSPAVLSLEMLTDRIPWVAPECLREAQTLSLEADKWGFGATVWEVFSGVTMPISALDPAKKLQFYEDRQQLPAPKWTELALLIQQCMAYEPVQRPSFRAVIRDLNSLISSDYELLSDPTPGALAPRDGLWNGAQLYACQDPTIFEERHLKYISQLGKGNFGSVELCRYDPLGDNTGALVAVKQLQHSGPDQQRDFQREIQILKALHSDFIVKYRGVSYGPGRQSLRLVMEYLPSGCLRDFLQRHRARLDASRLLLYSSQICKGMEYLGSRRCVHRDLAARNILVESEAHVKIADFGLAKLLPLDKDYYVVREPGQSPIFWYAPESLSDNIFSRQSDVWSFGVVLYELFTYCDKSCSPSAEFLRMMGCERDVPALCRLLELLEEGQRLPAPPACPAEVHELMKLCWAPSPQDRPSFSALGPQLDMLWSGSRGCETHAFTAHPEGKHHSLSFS

[27] = target: Homeodomain-interacting protein kinase 1 (Homo sapiens) (UniProt Q86Z02); assay: Inhibition of human HIPK1 assessed as residual activity at 1 uM relative to control
Homeodomain-interacting protein kinase 1 (Homo sapiens), sequence (Q86Z02 whole entry, looked up): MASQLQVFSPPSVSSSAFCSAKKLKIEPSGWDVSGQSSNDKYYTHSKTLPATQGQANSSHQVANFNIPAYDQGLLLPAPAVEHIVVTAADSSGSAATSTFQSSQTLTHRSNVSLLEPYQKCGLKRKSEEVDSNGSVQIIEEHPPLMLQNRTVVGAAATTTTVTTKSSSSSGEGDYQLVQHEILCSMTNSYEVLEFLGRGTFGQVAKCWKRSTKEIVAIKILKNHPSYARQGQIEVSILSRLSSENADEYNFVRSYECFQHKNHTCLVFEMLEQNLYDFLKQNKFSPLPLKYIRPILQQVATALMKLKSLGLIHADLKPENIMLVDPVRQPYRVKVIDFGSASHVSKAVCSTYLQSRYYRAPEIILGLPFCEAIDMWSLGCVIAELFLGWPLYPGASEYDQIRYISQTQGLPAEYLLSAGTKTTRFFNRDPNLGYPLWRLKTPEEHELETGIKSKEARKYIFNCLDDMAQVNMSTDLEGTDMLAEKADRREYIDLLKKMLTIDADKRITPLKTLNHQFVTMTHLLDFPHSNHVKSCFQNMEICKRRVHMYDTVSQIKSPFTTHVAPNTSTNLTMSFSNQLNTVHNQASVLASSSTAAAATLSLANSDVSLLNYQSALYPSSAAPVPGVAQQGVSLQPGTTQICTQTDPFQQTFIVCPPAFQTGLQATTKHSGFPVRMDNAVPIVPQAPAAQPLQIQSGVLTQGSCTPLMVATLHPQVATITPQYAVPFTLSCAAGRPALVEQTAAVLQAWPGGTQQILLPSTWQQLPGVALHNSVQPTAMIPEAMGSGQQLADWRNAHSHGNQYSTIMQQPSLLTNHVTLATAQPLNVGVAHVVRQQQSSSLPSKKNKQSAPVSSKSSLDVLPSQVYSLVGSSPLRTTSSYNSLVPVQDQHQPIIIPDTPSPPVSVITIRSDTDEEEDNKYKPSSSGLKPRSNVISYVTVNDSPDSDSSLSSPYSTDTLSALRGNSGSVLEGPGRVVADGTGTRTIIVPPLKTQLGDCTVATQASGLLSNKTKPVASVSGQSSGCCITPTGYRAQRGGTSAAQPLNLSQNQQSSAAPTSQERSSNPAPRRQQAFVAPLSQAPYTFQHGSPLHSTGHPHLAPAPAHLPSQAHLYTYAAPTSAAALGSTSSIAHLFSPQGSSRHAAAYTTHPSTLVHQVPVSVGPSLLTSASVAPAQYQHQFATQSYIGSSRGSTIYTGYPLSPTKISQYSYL

[28] = target: Fibroblast growth factor receptor 4 (Homo sapiens) (UniProt P22455); assay: Inhibition of human FGFR4 assessed as residual activity at 1 uM relative to control
[29] = target: Dual specificity protein kinase CLK3 (Homo sapiens) (UniProt P49761); assay: Inhibition of human CLK3 assessed as residual activity at 1 uM relative to control
[30] = target: NUAK family SNF1-like kinase 1 (Homo sapiens) (UniProt O60285); assay: Inhibition of human ARK5 assessed as residual activity at 1 uM relative to control
[31] = target: ALK tyrosine kinase receptor (Homo sapiens) (UniProt Q9UM73); assay: Inhibition of human ALK assessed as residual activity at 1 uM relative to control
[32] = target: Tyrosine-protein kinase ABL1 (Homo sapiens) (UniProt P00519); assay: Inhibition of human Abl assessed as residual activity at 1 uM relative to control
[33] = target: Fibroblast growth factor receptor 1 (Homo sapiens) (UniProt P11362); assay: Inhibition of FGF-R1 (unknown origin) assessed as residual activity at 10 uM relative to control
[34] = tested on: Ribosomal protein S6 kinase alpha-6 (Homo sapiens); assay: Inhibition of human Rsk4 assessed as residual activity at 1 uM relative to control

O=C1Nc2ncccc2/C1=C1/Nc2ncccc2C1=O
Activity [1]: 92%
Activity [2]: 85%
Activity [3]: 99%
Activity [4]: 96%
GI50 [5]: 1670 nM
GI50 [6]: 474 nM
GI50 [7]: 1020 nM
GI50 [8]: 338 nM
GI50 [9]: 1580 nM
GI50 [10]: 282 nM
Activity [11]: 0.17%
Activity [12]: 120%
Activity [13]: 126%
Activity [14]: 120%
Activity [15]: 101%
Activity [16]: 111%
GI50 [17]: 1270 nM
Activity [18]: 21.66%
Activity [19]: 88%
Activity [20]: 108%
Activity [21]: 78%
Activity [22]: 61%
Activity [23]: 73%
Activity [24]: 87%
Activity [25]: 96%
Activity [26]: 85%
Activity [27]: 80%
Activity [28]: 108%
Activity [29]: 86%
Activity [30]: 81%
Activity [31]: 97%
Activity [32]: 122%
Activity [33]: 81%
Activity [34]: 122%
